Test results taken from ChEMBL document CHEMBL1141586, “Design and optimization of imidazole derivatives as potent CXCR3 antagonists” (Bioorg Med Chem Lett, 2008).
≈ marks a conversion by molar mass, not a printed value.

What was measured:
[1] = target: T1, C-X-C chemokine receptor type 3 (Homo sapiens, UniProt P49682); assay: Displacement of [125I]IP10 from human recombinant CXCR3 receptor expressed in IL2-activated human PBMC in presence of plasma
T1 sequence (P49682 whole entry): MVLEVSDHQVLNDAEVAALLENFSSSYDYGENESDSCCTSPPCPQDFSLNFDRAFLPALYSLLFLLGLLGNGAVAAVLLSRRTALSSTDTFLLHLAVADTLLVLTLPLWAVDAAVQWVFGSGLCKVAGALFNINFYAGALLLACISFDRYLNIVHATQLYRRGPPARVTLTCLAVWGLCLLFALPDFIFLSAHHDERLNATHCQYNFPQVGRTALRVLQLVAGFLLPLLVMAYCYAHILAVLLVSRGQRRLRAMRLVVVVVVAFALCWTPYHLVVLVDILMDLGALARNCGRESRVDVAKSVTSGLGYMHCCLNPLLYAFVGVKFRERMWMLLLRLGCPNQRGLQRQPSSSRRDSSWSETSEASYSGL
In short: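 PBMC were activated for 14 days with anti-CD3 mAb and recombinant human IL-2, then co-incubated with antagonist and recombinant human 125I-IP10 for 2 h at room temperature in EDTA-anticoagulated human plasma (from frozen stocks). Cells were filter-harvested and bound radioactivity counted by scintillation. IC50 is the mean of three experiments.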

[2] = target: T2, C-X-C chemokine receptor type 3 (Homo sapiens) (UniProt P49682); assay: Antagonist activity at human CXCR3 receptor assessed as ITAC-induced cellular migration in PBMC in presence of plasma; format: functional
T2 sequence (whole entry): T1 sequence (P49682 whole entry)

[3] = target: T1, C-X-C chemokine receptor type 3; assay: Displacement of [125I]IP10 from human recombinant CXCR3 receptor expressed in IL2-activated human PBMC
Liver microsomes = assay: Metabolic stability in human liver microsomes assessed as decrease in glutathione conjugate formation; format: ADME, Microsome; design: scale not given: the % may be the effect or the level left
[4] = Mean residence time in rat at 2 mg/kg, po; format: ADME, organism-based; design: dose 2 mg/kg, route oral; conditions: in vivo
Rattus norvegicus [5] = assay: Clearance in rat at 0.5 mg/kg, iv; format: ADME, organism-based; design: dose 0.5 mg/kg, route intravenous; conditions: in vivo
In short: (§1)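 Rats given a single intravenous dose of 0.5 mg/kg; clearance, AUC and mean residence time derived from plasma exposure; n = 2 animals.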

Rattus norvegicus [6] = assay: AUC in rat at 0.5 mg/kg, iv; format: ADME, organism-based, Plasma; design: dose 0.5 mg/kg, route intravenous; conditions: in vivo; in short: as §1
[7] = Oral bioavailability in rat at 2 mg/kg; format: ADME, organism-based; conditions: in vivo
[8] = AUC in rat at 2 mg/kg, po; format: ADME, organism-based; design: dose 2 mg/kg, route oral; conditions: plasma
[9] = Mean residence time in rat at 0.5 mg/kg, iv; format: ADME, organism-based; design: dose 0.5 mg/kg, route intravenous; conditions: in vivo; in short: as §1
[10] = Solubility at pH 7.4; format: physicochemical; conditions: buffer
In short: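 10 mM DMSO stock added to pH 7.4 assay buffer, final DMSO about 1%. Compound concentration in the supernatant is measured.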

[11] = Membrane permeability by PAMPA assay; format: ADME; conditions: read-out: permeability
In short: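 PAMPA: passive permeation across an artificial phospholipid bilayer membrane; result expressed in 10^-6 cm/s.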

| SMILES | IC50 [1] [nM] | Activity [2] [nM] | IC50 [3] [nM] | also measured |
| --- | --- | --- | --- | --- |
| C=Cc1c(C2CC2)nc([C@@H](C)N(CCS(=O)(=O)CC)C(=O)Cc2ccc(F)c(C(F)(F)F)c2)n1-c1ccc(C#N)cc1 | 22 | 45 | 3.8 | Activity (Liver microsomes): 8% |
| CCOc1ccc(-n2cc(-c3ccccc3)nc2[C@@H](C)N(CCCS(=O)(=O)CC)C(=O)Cc2ccc(F)c(C(F)(F)F)c2)cc1 | 18 |  | 2.4 |  |
| CCOc1ccc(-n2cc(-c3ccccc3)nc2[C@@H](C)N(C[C@@H]2CCCN2C)C(=O)Cc2ccc(F)c(C(F)(F)F)c2)cc1 | 31 |  | 6.4 |  |
| CCOc1ccc(-n2cc(-c3ccccc3)nc2[C@@H](C)N(CCS(=O)(=O)CC)C(=O)Cn2cnc(-c3ccccc3)c2)cc1 | 24 |  | 4.8 |  |
| CCS(=O)(=O)CCN(C(=O)Cc1ccc(F)c(C(F)(F)F)c1)[C@H](C)c1nc(-c2cccnc2)cn1-c1ccc(C#N)cc1 | 29 | 91 | 2.3 |  |
| CCOc1ccc(-n2cc(-c3ccccc3)nc2[C@@H](C)N(C[C@H]2CCCN2)C(=O)Cc2ccc(F)c(C(F)(F)F)c2)cc1 | 36 |  | 46 |  |
| CCOc1ccc(-n2cc(-c3ccccc3)nc2[C@@H](C)N(CCS(=O)(=O)CC)C(=O)Cn2nnc(-c3ccccc3)n2)cc1 | 69 |  | 9.4 |  |
| CCOc1ccc(-n2cc(-c3ccccc3)nc2[C@@H](C)N(CCS(=O)(=O)CC)C(=O)Cn2nnc(-c3ccc(C(F)(F)F)cc3)n2)cc1 | 19 |  | 2.1 |  |
| CCS(=O)(=O)CCN(C(=O)Cc1ccc(F)c(C(F)(F)F)c1)[C@H](C)c1nc(C2CC2)c(Cl)n1-c1ccc(C#N)cc1 | 24 | 80 | 7.8 | MRT [4]: 5.4 h; CL (Rattus norvegicus [5]): 38.3 mL/min/kg; AUC (Rattus norvegicus [6]): 219; bioavailability [7]: 26%; AUC [8]: 225 ng·h/mL; Activity (Liver microsomes): 0%; MRT [9]: 1.3 h |
| CCS(=O)(=O)CCN(C(=O)Cc1ccc(F)c(C(F)(F)F)c1)[C@H](C)c1nc(C(C)C)cn1-c1ccc(C#N)cc1 | 19 | 54 | 2.6 |  |
| CCOc1ccc(-n2cc(-c3ccccc3)nc2[C@@H](C)N(Cc2ccccn2)C(=O)Cc2ccc(F)c(C(F)(F)F)c2)cc1 | 1180 |  | 80 |  |
| CCS(=O)(=O)CCN(C(=O)Cc1ccc(F)c(C(F)(F)F)c1)[C@H](C)c1nc(C2CC2)c(C#N)n1-c1ccc(C#N)cc1 | 276 |  | 72 | Activity (Liver microsomes): 0% |
| CCOc1ccc(-n2cc(-c3ccccc3)nc2[C@@H](C)N(CCS(=O)(=O)CC)C(=O)Cn2nnc(C3CC3)n2)cc1 | 1660 |  | 44 |  |
| CCc1c(C2CC2)nc([C@@H](C)N(CCS(=O)(=O)CC)C(=O)Cc2ccc(F)c(C(F)(F)F)c2)n1-c1ccc(C#N)cc1 | 16 | 29 | 3.2 | Activity (Liver microsomes): 14% |
| CCS(=O)(=O)CCN(C(=O)Cc1ccc(F)c(C(F)(F)F)c1)[C@H](C)c1nc(C2CC2)c(C(F)F)n1-c1ccc(C#N)cc1 | 18 | 20 | 12 | MRT [4]: 2.4 h; CL (Rattus norvegicus [5]): 36.7 mL/min/kg; AUC (Rattus norvegicus [6]): 237 ng·h/mL; bioavailability [7]: 48%; AUC [8]: 456 ng·h/mL; Activity (Liver microsomes): 0%; MRT [9]: 0.9 h |
| CCOc1ccc(-n2cc(-c3ccccc3)nc2[C@@H](C)N(Cc2cccnc2)C(=O)Cc2ccc(F)c(C(F)(F)F)c2)cc1 | 91 |  | 11 |  |
| CCS(=O)(=O)CCN(C(=O)Cc1ccc(F)c(C(F)(F)F)c1)[C@H](C)c1nc(C2CC2)c(C(F)(F)F)n1-c1ccc(C#N)cc1 | 45 | 268 | 19 | Activity (Liver microsomes): 0% |

| SMILES | IC50 [1] [nM] | Activity [2] [nM] | IC50 [3] [nM] | also measured |
| --- | --- | --- | --- | --- |
| CCOCCN(C(=O)Cc1ccc(F)c(C(F)(F)F)c1)[C@H](C)c1nc(-c2ccccc2)cn1-c1ccc(OCC)cc1 | 202 |  | 11 |  |
| CCOc1ccc(-n2cc(-c3ccccc3)nc2[C@@H](C)N(CCS(=O)(=O)CC)C(=O)Cn2cc(-c3ccccc3)nn2)cc1 | 49 |  | 5.6 |  |
| CCOc1ccc(-n2cc(-c3ccccc3)nc2[C@@H](C)N(Cc2ccncc2)C(=O)Cc2ccc(F)c(C(F)(F)F)c2)cc1 | 129 |  | 35 |  |
| CCOc1ccc(-n2cc(-c3ccccc3)nc2[C@@H](C)N(CCS(=O)(=O)CC)C(=O)Cn2ccc(C(F)(F)F)n2)cc1 | 1120 |  | 40 |  |
| CCS(=O)(=O)CCN(C(=O)Cc1ccc(F)c(C(F)(F)F)c1)[C@H](C)c1nc(C2CC2)c(CO)n1-c1ccc(C#N)cc1 | 33 | 113 | 10 | Activity (Liver microsomes): 1% |
| CCOc1ccc(-n2cc(-c3ccccc3)nc2[C@@H](C)N(C[C@H]2CCCN2C)C(=O)Cc2ccc(F)c(C(F)(F)F)c2)cc1 | 81 |  | 14 |  |
| CCOc1ccc(-n2ccnc2[C@@H](C)N(Cc2cccnc2)C(=O)Cc2ccc(F)c(C(F)(F)F)c2)cc1 |  |  | 1800 |  |
| CCS(=O)(=O)CCN(C(=O)Cc1ccc(F)c(C(F)(F)F)c1)[C@H](C)c1nc(C2CC2)c(CF)n1-c1ccc(C#N)cc1 | 28 | 119 | 8 |  |
| CCOc1ccc(-n2cc(-c3ccccc3)nc2[C@@H](C)N(C[C@@H]2CCCN2)C(=O)Cc2ccc(F)c(C(F)(F)F)c2)cc1 | 20 |  | 11 |  |
| CCS(=O)(=O)CCN(C(=O)Cc1ccc(F)c(C(F)(F)F)c1)[C@H](C)c1nc(-c2ccccc2)cn1-c1ccc(C#N)cc1 | 14 | 10 | 0.7 | MRT [4]: 0.9 h; solubility [10]: 0.5 µg/mL (≈ 0.816 µM); Papp [11]: 0.9 ×10⁻⁶ cm/s; CL (Rattus norvegicus [5]): 91.7 mL/min/kg; AUC (Rattus norvegicus [6]): 92 ng·h/mL; bioavailability [7]: 3%; AUC [8]: 11 ng·h/mL; MRT [9]: 0.3 h |
| CCS(=O)(=O)CCN(C(=O)Cc1ccc(F)c(C(F)(F)F)c1)[C@H](C)c1nc(-c2ccccn2)cn1-c1ccc(C#N)cc1 | 43 | 33 | 4 |  |
| CCOc1ccc(-n2cc(-c3ccccc3)nc2[C@@H](C)N(CCS(=O)(=O)CC)C(=O)Cc2ccc(OC(F)(F)F)cc2)cc1 | 45 |  | 7.1 |  |
| CCOc1ccc(-n2cc(-c3ccccc3)nc2[C@@H](C)N(CCS(=O)(=O)CC)C(=O)Cn2nnc(-c3ccc(F)cc3)n2)cc1 | 47 |  | 5 |  |
| CCS(=O)(=O)CCN(C(=O)Cc1ccc(F)c(C(F)(F)F)c1)[C@H](C)c1nc(C2CC2)cn1-c1ccc(C#N)cc1 | 37 | 53 | 6.6 | MRT [4]: 2.4 h; solubility [10]: 32 µg/mL (≈ 55.5 µM); Papp [11]: 5.1 ×10⁻⁶ cm/s; CL (Rattus norvegicus [5]): 55 mL/min/kg; AUC (Rattus norvegicus [6]): 149 ng·h/mL; bioavailability [7]: 16%; AUC [8]: 95 ng·h/mL; Activity (Liver microsomes): 44%; MRT [9]: 1 h |
| CCOc1ccc(-n2cc(-c3ccccc3)nc2[C@@H](C)N(CCS(=O)(=O)CC)C(=O)Cc2ccc(F)c(C(F)(F)F)c2)cc1 | 4.5 |  | 0.4 |  |
| CCS(=O)(=O)CCN(C(=O)Cc1ccc(F)c(C(F)(F)F)c1)[C@H](C)c1nc(C(C)(C)C)cn1-c1ccc(C#N)cc1 | 21 | 100 | 2.5 |  |
| CCS(=O)(=O)CCN(C(=O)Cc1ccc(F)c(C(F)(F)F)c1)[C@H](C)c1nc(C2CC2)c(-c2ccccc2)n1-c1ccc(C#N)cc1 | 10000 |  | 752 |  |
